In ChEMBL document CHEMBL1154616, “Synthesis and antitumor activity studies of some new fused 1,2,4-triazole derivatives carrying 2,4-dichloro-5-fluorophenyl moiety” (Eur J Med Chem, 2009):

Columns and labels:
Assay type in all cases: functional
SF-539 = test: Anticancer activity against human SF539 cells after 48 hrs by sulforhodamine B assay; details: SF-539, 48 h
Procedure, shortened: (§1)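 Full 60-cell-line panel, compounds tested over a five-log dose range. Cells are preincubated on microtiter plates, the agent is added, and cultures run 48 h. The end point is sulphorhodamine B protein staining. GI50 is taken as the concentration giving 50% growth inhibition relative to untreated control cells.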

RXF 393 = test: Anticancer activity against human RXF393 cells after 48 hrs by sulforhodamine B assay; details: RXF 393, 48 h; procedure, shortened: as §1
SF-268 = test: Anticancer activity against human SF268 cells after 48 hrs by sulforhodamine B assay; details: SF-268, 48 h; procedure, shortened: as §1
NCI-H522 = test: Anticancer activity against human NCI-H522 cells after 48 hrs by sulforhodamine B assay; details: NCI-H522, 48 h; procedure, shortened: as §1
MCF7 = test: Anticancer activity against human MCF7 cells assessed as cell growth at 100 uM after 48 hrs by sulforhodamine B assay relative to control; details: MCF7, 48 h, read-out: Activity
Procedure, shortened: (§2)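 Three-cell-line prescreen (NCI-H460 lung, MCF7 breast, SF 268 CNS), each preincubated on microtiter plates. The agent is added at a single concentration and cultures are incubated 48 h. Growth is read by sulphorhodamine B protein staining and reported as percent growth of treated versus untreated control cells; negative values indicate cell kill.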

UACC-257 = test: Anticancer activity against human UACC257 cells after 48 hrs by sulforhodamine B assay; details: UACC-257, 48 h
Procedure, shortened: (§3)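 Cells from the 60-line full panel are preincubated on microtiter plates, then treated across a five-log dose range for 48 h. Growth is read with the protein-binding dye sulforhodamine B. GI50 is the concentration giving 50% growth inhibition relative to untreated control cells.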

ACHN = test: Anticancer activity against human ACHN cells after 48 hrs by sulforhodamine B assay; procedure, shortened: as §1
NCI/ADR-RES = test: Anticancer activity against human NCI/ADR-RES cells after 48 hrs by sulforhodamine B assay; procedure, shortened: as §1
OVCAR-3 = test: Anticancer activity against human OVCAR-3 cells after 48 hrs by sulforhodamine B assay; details: OVCAR-3, 48 h; procedure, shortened: as §1
MDA-MB-231 = test: Anticancer activity against human MDA-MB-231 cells after 48 hrs by sulforhodamine B assay; details: MDA-MB-231, 48 h; procedure, shortened: as §1
SN12C = test: Anticancer activity against human SN12C cells after 48 hrs by sulforhodamine B assay; procedure, shortened: as §1
OVCAR-4 = test: Anticancer activity against human OVCAR4 cells after 48 hrs by sulforhodamine B assay; details: OVCAR-4, 48 h; procedure, shortened: as §1
NCI-H226 = test: Anticancer activity against human NCI-H226 cells after 48 hrs by sulforhodamine B assay; details: NCI-H226, 48 h; procedure, shortened: as §1
KM12 = test: Anticancer activity against human KM12 cells after 48 hrs by sulforhodamine B assay; details: KM12, 48 h; procedure, shortened: as §1
Malme-3M = test: Anticancer activity against human MALME-3M cells after 48 hrs by sulforhodamine B assay; procedure, shortened: as §1
SNB-19 = test: Anticancer activity against human SNB19 cells after 48 hrs by sulforhodamine B assay; details: SNB-19, 48 h; procedure, shortened: as §1
COLO 205 = test: Anticancer activity against human COLO205 cells after 48 hrs by sulforhodamine B assay; details: COLO 205, 48 h; procedure, shortened: as §1
MDA-MB-435 = test: Anticancer activity against human MDA-MB-435 cells after 48 hrs by sulforhodamine B assay; details: MDA-MB-435, 48 h; procedure, shortened: as §1
CCRF-CEM = test: Anticancer activity against human CCRF-CEM cells after 48 hrs by sulforhodamine B assay; procedure, shortened: as §1
SW-620 = test: Anticancer activity against human SW620 cells after 48 hrs by sulforhodamine B assay; details: SW-620, 48 h; procedure, shortened: as §3
MOLT-4 = test: Anticancer activity against human MOLT4 cells after 48 hrs by sulforhodamine B assay; details: MOLT-4, 48 h; procedure, shortened: as §1
SR = test: Anticancer activity against human SR cells after 48 hrs by sulforhodamine B assay; procedure, shortened: as §3
K562 = test: Anticancer activity against human K562 cells after 48 hrs by sulforhodamine B assay; details: K562, 48 h; procedure, shortened: as §1
HCC 2998 = test: Anticancer activity against human HCC2998 cells after 48 hrs by sulforhodamine B assay; details: HCC 2998, 48 h; procedure, shortened: as §1
NCI-H460 [1] = test: Anticancer activity against human NCI-H460 cells assessed as cell growth at 100 uM after 48 hrs by sulforhodamine B assay relative to control; details: NCI-H460, 48 h, read-out: Activity; procedure, shortened: as §2
NCI-H460 [2] = test: Anticancer activity against human NCI-H460 cells after 48 hrs by sulforhodamine B assay; details: NCI-H460, 48 h; procedure, shortened: as §1
SNB-75 = test: Anticancer activity against human SNB75 cells after 48 hrs by sulforhodamine B assay; details: SNB-75, 48 h; procedure, shortened: as §3

Question: How did the GI50 (SF-539) turn out when `Fc1cc(C2=Nn3c(nnc3-c3cc(F)c(Cl)cc3Cl)SC2)c(Cl)cc1Cl` was run?
Answer: The GI50 was 18.9 µM.

Question: What about the GI50 (RXF 393) of the same compound?
Answer: The GI50 was 23.2 µM.

Question: What about the GI50 (SF-268) of the same compound?
Answer: Its GI50 is 18.5 µM.

Question: And the GI50 (NCI-H522)?
Answer: The GI50 was 24.2 µM.

Question: And the growth at 100 µM (MCF7)?
Answer: The growth at 100 µM was 44%.

Question: What about the GI50 (UACC-257) of the same compound?
Answer: The GI50 was 30.2 µM.

Question: And the GI50 (ACHN)?
Answer: Its GI50 is 26.6 µM.

Question: What about the GI50 (NCI/ADR-RES) of the same compound?
Answer: Its GI50 is 27.4 µM.

Question: What about the GI50 (OVCAR-3) of the same compound?
Answer: The GI50 was 11.5 µM.

Question: And the GI50 (MDA-MB-231)?
Answer: The GI50 was 13.4 µM.

Question: What about the GI50 (SN12C) of the same compound?
Answer: The GI50 was 18.4 µM.

Question: And the GI50 (OVCAR-4)?
Answer: The GI50 was 34.5 µM.

Question: And the GI50 (NCI-H226)?
Answer: The GI50 was 14.9 µM.

Question: What about the GI50 (KM12) of the same compound?
Answer: Its GI50 is 28.5 µM.

Question: And the GI50 (Malme-3M)?
Answer: The GI50 was 28.4 µM.

Question: And the GI50 (SNB-19)?
Answer: The GI50 was 22.7 µM.

Question: What about the GI50 (COLO 205) of the same compound?
Answer: Its GI50 is 19 µM.

Question: What about the GI50 (MDA-MB-435) of the same compound?
Answer: Its GI50 is 27.8 µM.

Question: And the GI50 (CCRF-CEM)?
Answer: Its GI50 is 22 µM.

Question: And the GI50 (SW-620)?
Answer: Its GI50 is 22.6 µM.

Question: What about the GI50 (MOLT-4) of the same compound?
Answer: The GI50 was 16.9 µM.

Question: And the GI50 (SR)?
Answer: Its GI50 is 25.4 µM.

Question: And the GI50 (K562)?
Answer: The GI50 was 17.8 µM.

Question: What about the GI50 (HCC 2998) of the same compound?
Answer: Its GI50 is 31.6 µM.

Question: What about the growth at 100 µM (NCI-H460 [1]) of the same compound?
Answer: The growth at 100 µM was 6%.

Question: What about the GI50 (NCI-H460 [2]) of the same compound?
Answer: The GI50 was 17.6 µM.

Question: And the GI50 (SNB-75)?
Answer: The GI50 was 26.2 µM.
